Measured values: ChEMBL document CHEMBL3102848, “Carbamazepine derivatives with P2X4 receptor-blocking activity” (Bioorg Med Chem, 2014)
pIC50: −log10 of the molar value.

Legend:
P2X purinoceptor 4 [1] = target: T1, P2X purinoceptor 4 (Homo sapiens, UniProt Q99571); assay: Antagonist activity at human P2X4 receptor expressed in human 1321N1 cells assessed as inhibition of ATP-induced cytosolic calcium influx preincubated for 30 mins followed by ATP addition by Fluo-4 AM dye-based fluorescence assay; assay type: cell-based
T1 sequence (Q99571 whole entry): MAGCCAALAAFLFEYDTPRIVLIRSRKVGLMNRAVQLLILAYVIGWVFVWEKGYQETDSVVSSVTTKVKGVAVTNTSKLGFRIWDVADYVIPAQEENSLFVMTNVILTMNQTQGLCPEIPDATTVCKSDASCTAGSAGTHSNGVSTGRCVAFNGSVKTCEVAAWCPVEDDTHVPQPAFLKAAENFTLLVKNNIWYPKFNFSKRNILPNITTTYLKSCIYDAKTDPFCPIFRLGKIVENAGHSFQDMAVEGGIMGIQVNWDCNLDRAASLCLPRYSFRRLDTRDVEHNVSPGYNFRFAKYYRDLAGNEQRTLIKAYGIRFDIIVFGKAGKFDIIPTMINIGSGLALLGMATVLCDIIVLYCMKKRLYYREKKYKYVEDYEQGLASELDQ
Summary of the method: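 Human P2X4 stably transfected into 1321N1 astrocytoma cells. Inhibition of ATP-induced calcium influx measured as in earlier work. Compounds were first screened at a single high concentration, chosen according to their solubility.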

P2X purinoceptor 4 [2] = target: T2, P2X purinoceptor 4 (Rattus norvegicus, UniProt P51577); assay: Antagonist activity at rat P2X4 receptor assessed as inhibition of ATP-induced calcium influx preincubated for 30 mins followed by ATP addition by Fluo-4 AM dye-based fluorescence assay
T2 sequence (P51577 whole entry): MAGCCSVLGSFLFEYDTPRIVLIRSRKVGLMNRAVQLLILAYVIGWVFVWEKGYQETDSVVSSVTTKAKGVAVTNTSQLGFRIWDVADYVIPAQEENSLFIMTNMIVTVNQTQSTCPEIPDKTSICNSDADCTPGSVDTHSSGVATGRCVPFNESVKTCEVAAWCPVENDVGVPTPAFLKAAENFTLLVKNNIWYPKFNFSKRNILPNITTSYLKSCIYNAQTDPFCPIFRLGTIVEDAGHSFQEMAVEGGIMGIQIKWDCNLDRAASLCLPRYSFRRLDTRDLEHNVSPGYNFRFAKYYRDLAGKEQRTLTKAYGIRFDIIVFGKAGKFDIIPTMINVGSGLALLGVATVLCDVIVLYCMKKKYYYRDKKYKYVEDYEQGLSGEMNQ

P2X purinoceptor 1 = target: T3, P2X purinoceptor 1 (Homo sapiens, UniProt P51575); assay: Antagonist activity at human P2X1 receptor expressed in human 1321N1 cells assessed as inhibition of ATP-induced cytosolic calcium influx preincubated for 30 mins followed by ATP addition by Fluo-4 AM dye-based fluorescence assay; assay type: cell-based
T3 sequence (P51575 whole entry): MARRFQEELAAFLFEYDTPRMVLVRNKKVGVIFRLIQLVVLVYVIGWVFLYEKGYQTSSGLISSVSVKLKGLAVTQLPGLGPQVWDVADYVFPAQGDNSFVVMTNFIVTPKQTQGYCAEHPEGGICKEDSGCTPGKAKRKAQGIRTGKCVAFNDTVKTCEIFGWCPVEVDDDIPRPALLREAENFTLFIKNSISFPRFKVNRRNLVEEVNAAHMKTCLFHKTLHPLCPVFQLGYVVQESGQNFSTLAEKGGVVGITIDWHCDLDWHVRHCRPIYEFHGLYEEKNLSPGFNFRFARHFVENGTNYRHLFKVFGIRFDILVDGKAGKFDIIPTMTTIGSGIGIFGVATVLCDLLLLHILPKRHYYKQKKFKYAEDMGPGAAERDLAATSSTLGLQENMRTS

P2X purinoceptor 2 = target: T4, P2X purinoceptor 2 (Homo sapiens, UniProt Q9UBL9); assay: Antagonist activity at human P2X2 receptor expressed in human 1321N1 cells assessed as inhibition of ATP-induced cytosolic calcium influx preincubated for 30 mins followed by ATP addition by Fluo-4 AM dye-based fluorescence assay; assay type: cell-based
T4 sequence (Q9UBL9 whole entry): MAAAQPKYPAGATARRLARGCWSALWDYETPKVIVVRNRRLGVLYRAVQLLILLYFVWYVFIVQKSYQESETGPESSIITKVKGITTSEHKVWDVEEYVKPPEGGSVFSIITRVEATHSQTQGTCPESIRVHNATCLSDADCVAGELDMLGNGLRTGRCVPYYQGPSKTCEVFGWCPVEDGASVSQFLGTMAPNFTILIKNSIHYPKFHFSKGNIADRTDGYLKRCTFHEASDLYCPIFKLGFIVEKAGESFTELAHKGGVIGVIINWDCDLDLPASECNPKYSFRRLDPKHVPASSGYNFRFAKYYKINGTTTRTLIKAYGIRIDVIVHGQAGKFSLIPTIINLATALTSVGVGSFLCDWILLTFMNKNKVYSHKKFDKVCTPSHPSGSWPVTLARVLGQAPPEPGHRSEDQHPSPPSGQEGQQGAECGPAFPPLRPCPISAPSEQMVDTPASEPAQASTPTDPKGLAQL

P2X purinoceptor 7 = target: T5, P2X purinoceptor 7 (Homo sapiens, UniProt Q99572); assay: Antagonist activity at human P2X7 receptor expressed in human 1321N1 cells assessed as inhibition of ATP-induced cytosolic calcium influx preincubated for 30 mins followed by ATP addition by Fluo-4 AM dye-based fluorescence assay; assay type: cell-based
T5 sequence (Q99572 whole entry): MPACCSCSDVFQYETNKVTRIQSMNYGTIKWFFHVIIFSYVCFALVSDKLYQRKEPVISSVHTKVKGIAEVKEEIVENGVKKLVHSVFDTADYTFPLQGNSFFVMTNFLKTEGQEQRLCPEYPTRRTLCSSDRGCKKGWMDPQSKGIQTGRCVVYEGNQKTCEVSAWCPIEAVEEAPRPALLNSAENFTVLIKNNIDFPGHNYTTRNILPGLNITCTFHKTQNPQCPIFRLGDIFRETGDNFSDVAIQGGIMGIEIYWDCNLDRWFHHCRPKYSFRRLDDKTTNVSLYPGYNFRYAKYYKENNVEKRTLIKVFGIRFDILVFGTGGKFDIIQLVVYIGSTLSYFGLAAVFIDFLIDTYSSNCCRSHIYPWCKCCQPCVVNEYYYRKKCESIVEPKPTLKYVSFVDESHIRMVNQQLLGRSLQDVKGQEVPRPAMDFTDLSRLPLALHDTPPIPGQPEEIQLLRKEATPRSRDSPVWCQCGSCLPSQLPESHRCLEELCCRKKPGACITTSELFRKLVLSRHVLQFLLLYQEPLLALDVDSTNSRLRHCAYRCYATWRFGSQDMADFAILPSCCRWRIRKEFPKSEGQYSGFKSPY

[3] = target: T6, P2X purinoceptor 2 (Homo sapiens) (UniProt Q9UBL9); assay: Antagonist activity at human P2X2 receptor expressed in human 1321N1 cells assessed as inhibition of ATP-induced cytosolic calcium influx at 100 uM preincubated for 30 mins followed by ATP addition by Fluo-4 AM dye-based fluorescence assay; assay type: cell-based
T6 sequence (whole entry): T4 sequence (Q9UBL9 whole entry)

SMILES	pIC50 (P2X purinoceptor 4 [1])	pIC50 (P2X purinoceptor 4 [2])	pIC50 (P2X purinoceptor 1)	pIC50 (P2X purinoceptor 2)	pIC50 (P2X purinoceptor 7)	inhibition [3] [%]
O=C(NC1CCCCC1)N1c2ccccc2C=Cc2ccccc21	4.47	3.96	4.16	< 4.00	4.39	11
O=C(N1CCCCC1)N1c2ccccc2C=Cc2ccccc21	4.86	4.02	4.68	< 4.00	< 4.00	4
CCCN(CCC)C(=O)N1c2ccccc2C=Cc2ccccc21	5.11	4.44	5.34	< 4.00	< 4.00	-2
CC(C)N(C(=O)N1c2ccccc2C=Cc2ccccc21)C(C)C	5.46	4.26	5.27	< 4.00	4.02	8
O=C(N1CCCC1)N1c2ccccc2C=Cc2ccccc21	4.47	4.16	4.16	< 4.00	< 4.00	6
CCN(CC)C(=O)N1c2ccccc2C=Cc2ccccc21	4.94	4.37	4.60	< 4.00	4.16	1
